High-throughput results: PubChem, several laboratories
sdo1 growth = growth rescue of sdo1-depleted yeast, primary screen, S. cerevisiae, bone marrow failure model; 140,000 tested, 0.21% active; S. cerevisiae sdo1-depleted JHY4D growth rescue, OD600 30 h; hits give high values; pdr5 snq2 efflux-pump mutant strain; z-score at 10 µM;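 active = z-score above 3 at both the 24 hr and the 30 hr optical density reads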
Yeast growth inh = growth inhibitors of yeast BB579 in restrictive medium, primary screen, yeast lifespan-shortening project, S. cerevisiae; OD615, 48 h; inhibition, % at 10 µM; 140,000 tested, 0.51% active; AID 804, 2007;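 active = inhibition above a set limit, 3 SD over the mean compound inhibition, cut at about 44% in these data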
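Test system: S. cerevisiae DeaD strain BB579 yeast; Medium: restrictive CSMM-D medium; Compound: one dose, 10 µM compound with 0.25% DMSO; Incubation: 4 h cell preincubation, 48 h compound exposure, 30 °C humidified; Signal: OD at 615 nm; Benchmarks: amphotericin B at 10 µg/mL as positive control.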
Yeast lifespan up = compounds extending yeast replicative lifespan, primary screen, S. cerevisiae, OD615; S. cerevisiae growth with nicotinamide; deaD strain in restrictive glucose medium; 130,000 tested, 0.68% active; inhibition of the nicotinamide effect, % at 10 µM; AID 775, 2007;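 active = inhibition above a set limit, placed 3 SD over the median of all compounds, cut at about 26% in these data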
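Buffer or medium: CSMM-D glucose medium, restrictive; test system: modified budding yeast, DeaD strain; compound: single dose 10 µM compound, 0.25% DMSO; schedule: culture preincubation 4 h, compound exposure 48 h, both 30 °C; detection: optical density (absorbance) at 615 nm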
RAM network inh = inhibitors of the yeast RAM network, primary screen, dse1pr::URA3 reporter, 5-FOA selection | S. cerevisiae dse1pr::URA3 reporter, 5-FOA growth OD615, 2 d; analog-sensitive cbk1-as2 kinase mutant strain | inhibition, % at 50 µM | AID 868, 2007 | 190,000 tested, 1.8% active;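 active = inhibition above a set limit, 3 SD over mean compound inhibition, cut at about 8.4% in these data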;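 also: inhibition rescues growth on 5-FOA so higher OD means more RAM inhibition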
Of the large screens only hits and unclear results are named; the others gave an inactive call. The list is not random: actives were taken first. Their share in the collection is about 2.7%.

CC(=O)N(Cc1nc2sc(C)c(C)c2c(=O)[nH]1)C1CCCC1	none (no result: sdo1 growth, Yeast growth inh, Yeast lifespan up)
COC(=O)[C@@]1(Cc2ccc(F)cc2)[C@H]2c3cc(C(=O)N(C)C)n(CCc4ccc(OC)c(Br)c4)c3C[C@H]2CN1C(=O)c1ccccc1	RAM network inh 8.7
COC(=O)/C(=C/c1ccco1)NC(=O)c1ccco1	none
COC(=O)c1nnn(-c2nonc2N)c1COc1ccc(C=O)cc1OC	none (no result: sdo1 growth, Yeast growth inh, Yeast lifespan up)
CCc1sc(N(C(=O)Cc2ccccc2)c2ccc(F)cc2)nc1-c1ccccc1	RAM network inh 9.1
O=C(O)c1ccccc1SCC(=O)N1c2ccccc2Sc2ccccc21	RAM network inh 11
COC(=O)c1sc2ccccc2c1N	none
COc1ccc(S(=O)(=O)N2CCC(C(=O)Nc3ccc(F)cc3)CC2)c2cccnc12	none (no result: sdo1 growth, Yeast growth inh, Yeast lifespan up)
CCSc1nc(-c2ccc(OC)cc2)ccc1C#N	RAM network inh 8.7
CCCS(=O)(=O)c1nnnn1-c1cccc(OC)c1	Yeast growth inh 96
CCOC(=O)c1ccc(Nc2nc(=O)c3cccnc3s2)cc1	none
CC1CC(=O)c2c(cc3c(-c4c(O)cc(O)c5c(O)c6c(cc45)OC(C)CC6=O)c(O)cc(O)c3c2O)O1 (stereo not drawn)	RAM network inh 9.4 (no result: sdo1 growth, Yeast growth inh, Yeast lifespan up)
O=C(/C(=C/c1ccccc1)n1cncn1)c1ccc(Cl)cc1Cl	Yeast lifespan up 48.5
CC(=O)c1cc(F)ccc1OCC(=O)N1CCN(c2ccc(F)cc2)CC1	none (no result: sdo1 growth, Yeast growth inh, Yeast lifespan up)
O=C(CSc1nnc(-c2cccc(S(=O)(=O)N3CCCCC3)c2)o1)c1ccc[nH]1	none
COc1ccc(/C=C2/C(=O)ON=C2c2ccccc2)cc1OC	Yeast growth inh 61.2, Yeast lifespan up 27.4
O=C(CCl)Nc1cccc(Oc2ccccc2)c1	none (no result: sdo1 growth, Yeast growth inh, Yeast lifespan up)
Cc1ccc2[nH]c3c(c2c1)CCC3=O	none
COCCn1c(SCc2ccc(C(=O)OC)o2)nc2cc(Cl)ccc2c1=O	RAM network inh 9.4
O=C(Cc1ccc(Cl)cc1)Nc1ccc2c(c1)C(=O)NC2=O	none (no result: sdo1 growth, Yeast growth inh, Yeast lifespan up)
Cc1cccc(N(C(=O)CCC(=O)Nc2nccs2)C(C(=O)NC(C)(C)C)c2ccc(O)cc2)c1 (stereo not drawn)	none (no result: sdo1 growth, Yeast growth inh, Yeast lifespan up)
CNC(=S)NC1CC2CCCC(C1)N2Cc1ccco1 (stereo not drawn)	Yeast lifespan up 68
CC1CCN(S(=O)(=O)c2ccc(NC(=O)Cc3cccs3)cc2)CC1	RAM network inh 9.1
CCOc1ccc2nc(SCC(=O)c3ccc(Cl)s3)sc2c1	RAM network inh 9.8
CCOc1ccc2nc(SCC(=O)N3CCCc4ccccc43)sc2c1	RAM network inh 10.0
CN(Cc1ccccc1)C(=O)CCSc1nc(-c2ccc3c(c2)OCO3)cc(C(F)(F)F)n1	RAM network inh 9.9 (no result: Yeast lifespan up)
CCCNC(=O)CSc1nc2ccccc2c(=O)n1CCC	none (no result: sdo1 growth, Yeast growth inh, Yeast lifespan up)
COCCN1CSC(=S)N(Cc2ccco2)C1	Yeast growth inh 60
N#Cc1nc(COc2ccccc2)oc1N1CCCCC1	none
COc1ccc(Nc2ccc3c(c2)=NC2(CCCCC2)[N+]=3[O-])cc1	RAM network inh 8.9
CCOC(=O)c1sc(NC(=O)CN(CC)CC)c(C(=O)OCC)c1C	Yeast lifespan up 28
C=CCn1c(=O)c(C(=O)NCCc2ccccc2)c(O)c2ccccc21	Yeast lifespan up 29, RAM network inh 10
O=C(c1ccccc1)c1nc2ccccc2[nH]c1=O	Yeast lifespan up 76
Cc1ccc(C)c(Nc2c(F)c(F)c(F)c(F)c2C(=O)O)c1	none (no result: sdo1 growth, Yeast growth inh, Yeast lifespan up)
Cc1ccc(OCc2nc3c4c(ncn3n2)-c2ccccc2CC42CCCC2)cc1	RAM network inh 10
O=C(OCc1nnc(-c2ccc(Cl)cc2)o1)c1ccncc1	none
Cc1ccc(S(=O)(=O)Oc2ccc(/C=N/NC(=O)c3cccnc3)cc2)cc1	none (no result: sdo1 growth, Yeast growth inh, Yeast lifespan up)
O=S(=O)(CCSc1ccccn1)c1nc2ccccc2s1	Yeast lifespan up 60
Cc1ccc(C2=NN(C(=O)CCl)C(c3cccs3)C2)o1 (stereo not drawn)	Yeast lifespan up 35.3
Cc1ccc(CN2CCNC(=O)C2CC(=O)NCC(F)(F)F)o1 (stereo not drawn)	none (no result: sdo1 growth, Yeast growth inh, Yeast lifespan up)
CCc1nc2ccccc2c(=O)n1NC(=O)c1c(O)c2ccccc2n(CC)c1=O	none (no result: sdo1 growth, Yeast growth inh, Yeast lifespan up)
Cc1ccc(-n2cc(C(=O)c3ccccc3O)cn2)cc1	none
CCn1c(=O)c(C(=O)Nn2c(C)nc3ccccc3c2=O)c(O)c2ccccc21	Yeast growth inh 99.3
Cc1cccc(NC(=O)COC(=O)Cc2cccc(C(F)(F)F)c2)c1C	none
COc1ccccc1N(C)S(=O)(=O)c1ccc(C(=O)OCC(=O)N2CCC2)cc1	none (no result: sdo1 growth, Yeast growth inh, Yeast lifespan up)
O=C(O)CCN1C(=O)c2ccc(Oc3ccc4c(c3)C(=O)N(CCC(=O)O)C4=O)cc2C1=O	RAM network inh 10.4
CSC1=NSC2=NC(=O)/C(=C/c3coc4ccccc4c3=O)C(=N)N12	Yeast growth inh 68
COc1ccc(N2CCN(c3oc(COc4ccccc4Cl)nc3C#N)CC2)cc1	none
CC(=O)Nc1ccc(-c2csc(NCc3ccco3)n2)cc1	none (no result: Yeast lifespan up)
Cc1ccc(/C=[N+](\[O-])c2ccc(N(C)C)cc2)c2nsnc12	none (no result: sdo1 growth, Yeast growth inh, Yeast lifespan up)
CC1CCN(CC(=O)Nc2cccc(Cl)c2)CC1	none (no result: sdo1 growth, Yeast growth inh, Yeast lifespan up)
O=C(NC1CCCC1)C(c1cccs1)N(C(=O)c1ccno1)c1ccccc1 (stereo not drawn)	none
C=CS(=O)(=O)c1ccc(Oc2ccc(S(=O)(=O)C=C)cc2)cc1	Yeast lifespan up 60.8
CCn1c(Sc2nc(C)nc3scc(-c4cccs4)c23)n[nH]c1=O	Yeast growth inh 99.0
N[C@@H](CO)c1nnc([C@H](CC(=O)O)NC(=O)C2CCNCC2)o1	none (no result: sdo1 growth, Yeast growth inh, Yeast lifespan up)
CC1CCN(c2nc(-c3ccccc3)cc(C(F)(F)F)n2)CC1	none
COc1ccc(C(OC(=O)c2ccco2)C(=O)NC(C)(C)C)cc1 (stereo not drawn)	none (no result: sdo1 growth, Yeast growth inh, Yeast lifespan up)
C=C(C(=O)c1ccccc1)C(C)CC(=O)c1ccccc1 (stereo not drawn)	Yeast lifespan up 34.2
O=C(NC1CCCCC1)Sc1ccc(Cl)cc1	Yeast growth inh 52
COC1=C(c2ccccc2)C(=O)c2ccccc2C1=O	Yeast growth inh 68.4
C=CCOc1ccc(/C=N/NC(=O)CN2CCOCC2)cc1OCC	none (no result: sdo1 growth, Yeast growth inh, Yeast lifespan up)
CCn1c(=O)c(C(=O)Nc2nc3ccccc3[nH]2)c(O)c2ccccc21	Yeast growth inh 67.3
Cc1cc(S(=O)(=O)N2CCN(c3ccccc3C)CC2)ccc1F	none
CCOc1ccc(S(=O)(=O)N2CCCCC2)c2ccccc12	RAM network inh 9.4
